Source: ChEMBL document CHEMBL4028909, “Discovery of an Orally Bioavailable Benzofuran Analogue That Serves as a β-Amyloid Aggregation Inhibitor for the Potential Treatment of Alzheimer's Disease” (J Med Chem, 2018)
Active and inactive are the calls of the source. The calls are words filed in the database; no cut-off is given here.

What was measured:
[1] = Clearance in iv dosed dog; format: ADME, organism-based, Canis lupus familiaris; details: in vivo
[2] = Oral bioavailability in monkey; format: ADME, organism-based, Macaca mulatta; details: rhesus monkey, in vivo
[3] = system: HT-22; test: Cytotoxicity against mouse HT22 cells assessed as effect on cell viability at 1.25 to 10 uM after 18 hrs by MTT assay; format: cell-based; details: ht-22, 18 h
In short: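 Mouse HT22 cells were treated with compound alone at the stated concentrations, without Aβ aggregates. Viability was read by MTT.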

[4] = Ratio of AUC in ICR mouse brain to AUC in ICR mouse plasma at 10 mg/kg, po measured at 0.333 hrs; format: ADME, organism-based; details: read-out: Ratio AUC
In short: (§1)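 ICR mice (n=3) given a single oral dose of 10 mg/kg. Brain and plasma were sampled over nine hours, at 0.333, 1, 3, 6 and 9 h. Kp was calculated as AUC_brain/AUC_plasma.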

[5] = system: Mus musculus; test: Reversal of cognitive deficit in amyloid beta (1 to 42)-treated Alzheimer's disease ICR mouse model assessed as increase in spatial memory function by measuring spontaneous alternation at 10 mg/kg, po administered for 3 consecutive days by Y maze test relative to control; format: functional
In short: (§2)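 Acute AD model: preformed Aβ aggregates injected directly into the brains of normal mice to induce acute neurotoxicity. Compound given orally for three consecutive days, then the Y-maze was run. Read-out is percentage of spontaneous alternation, compared against normal and vehicle-treated mice.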

[6] = biological target: T1, Cytochrome P450 2C8 (Homo sapiens, UniProt P10632); test: Inhibition of CYP2C8 in human liver microsomes preincubated for 5 mins followed by addition of NADPH generating system measured after 20 mins by LC-MS/MS analysis; format: ADME
T1 sequence (P10632 whole entry): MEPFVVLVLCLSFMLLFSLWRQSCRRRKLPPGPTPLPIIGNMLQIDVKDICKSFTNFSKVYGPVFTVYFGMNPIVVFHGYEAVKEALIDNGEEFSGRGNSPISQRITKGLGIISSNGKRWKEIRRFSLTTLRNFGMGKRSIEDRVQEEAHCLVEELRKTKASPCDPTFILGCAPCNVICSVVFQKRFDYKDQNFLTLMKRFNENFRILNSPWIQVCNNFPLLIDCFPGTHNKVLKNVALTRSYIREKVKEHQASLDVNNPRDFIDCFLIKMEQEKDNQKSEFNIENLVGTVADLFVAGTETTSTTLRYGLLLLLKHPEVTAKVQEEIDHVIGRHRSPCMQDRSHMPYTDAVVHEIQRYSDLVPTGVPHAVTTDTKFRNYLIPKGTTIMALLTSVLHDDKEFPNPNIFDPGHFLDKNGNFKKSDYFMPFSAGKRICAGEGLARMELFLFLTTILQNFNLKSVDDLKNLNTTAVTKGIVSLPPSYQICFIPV
In short: (§3)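 Inhibition of each CYP isozyme (1A2, 2A6, 2C8, 2C9, 2C19, 2D6, 3A4) was measured in human liver microsomes. IC50 values were reported in μM.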

[7] = system: Rhesus monkey; test: Volume of distribution at steady state in po dosed monkey; format: ADME, organism-based, Macaca mulatta; details: in vivo
[8] = Ratio of AUC in ICR mouse brain to AUC in ICR mouse plasma at 10 mg/kg, po measured at 6 hrs; format: ADME, organism-based; details: read-out: Ratio AUC; in short: as §1
[9] = biological target: Cytochrome P450 2C9 (Homo sapiens, UniProt P11712); test: Inhibition of CYP2C9 in human liver microsomes preincubated for 5 mins followed by addition of NADPH generating system measured after 20 mins by LC-MS/MS analysis; format: ADME; in short: as §3
Chain of Cytochrome P450 2C9 (P11712 whole entry): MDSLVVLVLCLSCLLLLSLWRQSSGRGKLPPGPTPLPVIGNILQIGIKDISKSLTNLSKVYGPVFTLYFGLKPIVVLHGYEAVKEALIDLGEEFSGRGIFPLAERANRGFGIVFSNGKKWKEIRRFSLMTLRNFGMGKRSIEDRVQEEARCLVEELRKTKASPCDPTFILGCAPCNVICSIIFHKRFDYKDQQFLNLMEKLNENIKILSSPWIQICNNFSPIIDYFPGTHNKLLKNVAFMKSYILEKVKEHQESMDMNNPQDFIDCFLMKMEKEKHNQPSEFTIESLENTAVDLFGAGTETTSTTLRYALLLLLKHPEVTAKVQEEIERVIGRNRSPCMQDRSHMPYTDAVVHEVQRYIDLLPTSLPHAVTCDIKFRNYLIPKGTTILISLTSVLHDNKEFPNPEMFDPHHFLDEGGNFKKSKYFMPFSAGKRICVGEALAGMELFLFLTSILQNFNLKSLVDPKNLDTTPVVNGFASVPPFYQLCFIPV

[10] = Cmax in po dosed monkey; format: ADME, organism-based, Macaca mulatta; set-up: route oral; details: rhesus monkey, in vivo
[11] = Clearance in iv dosed rat; format: ADME, organism-based; details: in vivo
[12] = biological target: Amyloid-beta precursor protein (Homo sapiens) (UniProt P05067); test: Induction of HFIP-pretreated amyloid beta (1 to 42) (unknown origin) disaggregation after 1 hr by transmission electron microscopic method
Chain of Amyloid-beta precursor protein (Homo sapiens) (P05067 whole entry): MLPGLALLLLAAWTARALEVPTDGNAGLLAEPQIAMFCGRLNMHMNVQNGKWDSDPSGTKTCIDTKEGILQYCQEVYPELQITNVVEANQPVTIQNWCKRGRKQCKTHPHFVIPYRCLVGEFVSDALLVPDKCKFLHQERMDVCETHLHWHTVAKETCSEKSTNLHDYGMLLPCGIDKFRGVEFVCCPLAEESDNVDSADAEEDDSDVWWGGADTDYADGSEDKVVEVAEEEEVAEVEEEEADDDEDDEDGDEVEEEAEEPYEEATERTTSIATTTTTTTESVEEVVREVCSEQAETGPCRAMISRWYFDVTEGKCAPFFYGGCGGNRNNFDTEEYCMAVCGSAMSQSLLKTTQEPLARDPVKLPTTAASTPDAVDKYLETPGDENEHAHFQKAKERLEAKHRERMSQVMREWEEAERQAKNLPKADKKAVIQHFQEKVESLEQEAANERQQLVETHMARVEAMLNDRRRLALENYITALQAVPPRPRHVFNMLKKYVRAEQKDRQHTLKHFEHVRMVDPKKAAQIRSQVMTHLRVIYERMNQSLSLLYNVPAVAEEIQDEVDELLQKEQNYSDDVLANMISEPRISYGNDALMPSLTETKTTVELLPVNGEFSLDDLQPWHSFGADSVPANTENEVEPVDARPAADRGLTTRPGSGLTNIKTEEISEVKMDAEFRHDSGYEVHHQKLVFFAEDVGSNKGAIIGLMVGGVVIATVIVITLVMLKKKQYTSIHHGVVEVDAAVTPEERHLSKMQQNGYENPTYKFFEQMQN

[13] = Half-life in po dosed dog; details: in vivo
[14] = Terminal half life in mouse at 3 mg/kg, po; format: ADME, organism-based; details: in vivo, read-out: beta t1/2 (converted)
In short: (§4)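 Mouse pharmacokinetics: single i.v. dose of 3 mg/kg, or oral doses of 3, 10 and 30 mg/kg. Plasma concentration–time curves gave T1/2 (terminal, hr), Tmax (hr), Cmax, AUC and bioavailability (%).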

[15] = Half life in po dosed rat; format: ADME, organism-based; details: in vivo
[16] = system: HT-22; test: Neuroprotective activity against amyloid beta-induced toxicity in mouse HT22 cells assessed as increase in cell viability preincubated for 1 hr followed by amyloid beta challenge measured after 18 hrs by MTT assay; format: functional, cell-based
In short: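 Mouse hippocampal HT22 cells were treated with compound at several concentrations and then exposed to preformed Aβ aggregates made from 25 μM monomeric Aβ. Viability was read by MTT and scaled between untreated cells and Aβ-only cells. Mean±SD of three independent experiments; one-way ANOVA with Dunnett test.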

[17] = Terminal half life in mouse at 3 mg/kg, iv; format: ADME, organism-based; details: in vivo, read-out: beta t1/2 (converted); in short: as §4
[18] = biological target: Amyloid-beta precursor protein (Homo sapiens) (UniProt P05067); test: Inhibition of HFIP-pretreated amyloid beta (1 to 42) (unknown origin) aggregation after 1 hr by transmission electron microscopic method
[19] = biological target: T2, Cytochrome P450 1A2 (Homo sapiens, UniProt P05177); test: Inhibition of CYP1A2 in human liver microsomes preincubated for 5 mins followed by addition of NADPH generating system measured after 20 mins by LC-MS/MS analysis; format: ADME; in short: as §3
T2 sequence (P05177 whole entry): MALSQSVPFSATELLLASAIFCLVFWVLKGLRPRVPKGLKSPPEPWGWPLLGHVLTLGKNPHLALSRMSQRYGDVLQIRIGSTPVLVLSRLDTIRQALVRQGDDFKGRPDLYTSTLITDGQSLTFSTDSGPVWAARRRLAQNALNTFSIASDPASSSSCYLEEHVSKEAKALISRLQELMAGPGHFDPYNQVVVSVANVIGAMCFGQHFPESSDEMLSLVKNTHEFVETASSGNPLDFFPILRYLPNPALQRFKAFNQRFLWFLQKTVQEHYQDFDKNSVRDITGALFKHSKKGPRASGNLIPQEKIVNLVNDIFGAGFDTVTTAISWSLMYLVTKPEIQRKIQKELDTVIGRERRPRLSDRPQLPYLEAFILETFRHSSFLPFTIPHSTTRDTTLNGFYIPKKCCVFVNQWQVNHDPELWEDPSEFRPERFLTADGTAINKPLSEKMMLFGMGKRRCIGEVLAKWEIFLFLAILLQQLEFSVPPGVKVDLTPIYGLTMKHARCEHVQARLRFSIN

[20] = biological target: Amyloid-beta precursor protein (Homo sapiens) (UniProt P05067); test: Induction of HFIP-pretreated amyloid beta (1 to 42) (unknown origin) disaggregation after 48 hrs by silver staining-based SDS-PAGE analysis
In short: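 Aβ aggregates were incubated with compound for 48 h, with congo red as positive control. Size distribution (monomer, dimer, trimer, high-molecular-weight species) was analysed by SDS-PAGE with silver staining at the start and at the end of incubation.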

[21] = system: Mus musculus; test: Reversal of cognitive deficit in amyloid beta (1 to 42)-treated Alzheimer's disease ICR mouse model assessed as increase in spatial memory function by measuring spontaneous alternation at 1 mg/kg, po administered for 3 consecutive days by Y maze test relative to control; format: functional; in short: as §2
[22] = biological target: Amyloid-beta precursor protein (Homo sapiens) (UniProt P05067); test: Induction of HFIP-pretreated amyloid beta (1 to 42) (unknown origin) disaggregation at 3.1 to 50 uM after 1 hr by Thioflavin-T fluorescence assay relative to control
[23] = system: Canis familiaris; test: Volume of distribution at steady state in po dosed dog; format: ADME, organism-based, Canis lupus familiaris; details: in vivo

COCCCc1ccc2oc(-c3ccc(OC)c(OC)c3)cc2c1
clearance [1]: 29 mL/min/kg
bioavailability [2]: 70%
Activity [3]: Non-Toxic
Kp at 0.333 h [4]: 1.2
Activity [5]: 73.07%
IC50 [6]: 31.4 µM
Vdss [7]: 3.8 L/kg
Kp at 6 h [8]: 1.2
IC50 [9]: > 50 µM
Cmax [10]: 969 ng/mL
clearance [11]: 33 mL/min/kg
Activity [12]: Active
t1/2 [13]: 1.4 h
half-life [14]: 2 h
half-life [15]: 3.8 h
Activity [16]: Dose-dependent effect
half-life [17]: 1.4 h
inhibition [18]: Active
IC50 [19]: > 50 µM
Activity [20]: Active
Activity [21]: 71.22%
Activity [22]: 40%
Vdss [23]: 2.7 L/kg
